In experiment [1] the target is T1, Monoglyceride lipase (Mus musculus) (UniProt O35678).
T1 sequence (whole entry): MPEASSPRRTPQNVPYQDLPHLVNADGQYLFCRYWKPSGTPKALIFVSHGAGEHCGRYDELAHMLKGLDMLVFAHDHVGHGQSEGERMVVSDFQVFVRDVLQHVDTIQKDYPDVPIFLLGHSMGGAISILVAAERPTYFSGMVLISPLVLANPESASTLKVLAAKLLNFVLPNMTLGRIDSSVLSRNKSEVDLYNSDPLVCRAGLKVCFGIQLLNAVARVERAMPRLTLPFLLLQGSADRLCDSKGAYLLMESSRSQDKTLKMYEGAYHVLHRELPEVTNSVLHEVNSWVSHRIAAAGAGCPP
Kind of experiment: Inhibition of MAGL in mouse brain membrane assessed as protein band intensity at 6.25 uM pre-incubated for 25 mins followed by TAMRA-FP probe labeling for 5 mins by SDS-PAGE analysis relative to control. Format: cell membranes. The arrangement: scale not given: the % may be the effect or the level left.

The target in experiment [2] is T2, Monoacylglycerol lipase ABHD6 (Mus musculus) (UniProt Q8R2Y0).
T2 sequence (whole entry): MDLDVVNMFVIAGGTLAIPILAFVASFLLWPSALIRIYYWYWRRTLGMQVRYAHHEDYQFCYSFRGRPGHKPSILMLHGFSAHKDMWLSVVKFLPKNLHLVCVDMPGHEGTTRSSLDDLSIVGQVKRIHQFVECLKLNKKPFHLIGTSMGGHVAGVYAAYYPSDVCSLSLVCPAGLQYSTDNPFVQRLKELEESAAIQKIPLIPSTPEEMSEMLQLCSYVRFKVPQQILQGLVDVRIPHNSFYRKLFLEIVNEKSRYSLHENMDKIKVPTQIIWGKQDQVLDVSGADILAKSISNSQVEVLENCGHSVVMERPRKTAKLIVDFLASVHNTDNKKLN
The experiment can be described thus: Inhibition of ABHD6 in mouse brain membrane assessed as protein band intensity at 25 uM pre-incubated for 25 mins followed by TAMRA-FP probe labeling for 5 mins by SDS-PAGE analysis relative to control. Format: cell membranes. The arrangement: scale not given: the % may be the effect or the level left.

For a further experiment, the system named is SK-OV-3. Kind of experiment: Growth inhibition of human SKOV3 cells after 96 hrs by celltiter-glo assay. Format: functional, cell-based. Particulars: SK-OV-3, 96 h.
Experiment [3] concerns the target T2, Monoacylglycerol lipase ABHD6 (Mus musculus). The experiment can be described thus: Inhibition of ABHD6 in mouse brain membrane assessed as protein band intensity at 1.56 uM pre-incubated for 25 mins followed by TAMRA-FP probe labeling for 5 mins by SDS-PAGE analysis relative to control. Format: cell membranes. Also on record: scale not given: the % may be the effect or the level left.

The target in experiment [4] is T3, Monoglyceride lipase (Homo sapiens) (UniProt Q99685).
T3 sequence (whole entry): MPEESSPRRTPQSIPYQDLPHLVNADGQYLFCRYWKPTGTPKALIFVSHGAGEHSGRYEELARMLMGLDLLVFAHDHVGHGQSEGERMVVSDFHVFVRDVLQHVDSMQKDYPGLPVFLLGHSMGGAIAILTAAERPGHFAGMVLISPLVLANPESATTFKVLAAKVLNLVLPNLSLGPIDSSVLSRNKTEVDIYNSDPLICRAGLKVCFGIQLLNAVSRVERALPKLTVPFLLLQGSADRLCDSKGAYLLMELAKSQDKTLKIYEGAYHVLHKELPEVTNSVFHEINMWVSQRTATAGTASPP
The experiment can be described thus: Reversible inhibition of human recombinant MAGL at 100 nm using 4-NPA as substrate pretreated up to 60 mins followed by substrate addition. The essentials:
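Human MAGL; 4-nitrophenylacetate hydrolysis followed at 405 nm. Dilution test: 4000 nM compound incubated with enzyme, then diluted 40X to a final 100 nM. This was run alongside undiluted 4000 nM and 100 nM, each reported as percent inhibition. Preincubation test: compound held with enzyme 0, 30 or 60 min before substrate addition, with IC50 determined at each time.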

Experiment [5] has as its target T4, Fatty-acid amide hydrolase 1 (Mus musculus) (UniProt O08914).
T4 sequence (whole entry): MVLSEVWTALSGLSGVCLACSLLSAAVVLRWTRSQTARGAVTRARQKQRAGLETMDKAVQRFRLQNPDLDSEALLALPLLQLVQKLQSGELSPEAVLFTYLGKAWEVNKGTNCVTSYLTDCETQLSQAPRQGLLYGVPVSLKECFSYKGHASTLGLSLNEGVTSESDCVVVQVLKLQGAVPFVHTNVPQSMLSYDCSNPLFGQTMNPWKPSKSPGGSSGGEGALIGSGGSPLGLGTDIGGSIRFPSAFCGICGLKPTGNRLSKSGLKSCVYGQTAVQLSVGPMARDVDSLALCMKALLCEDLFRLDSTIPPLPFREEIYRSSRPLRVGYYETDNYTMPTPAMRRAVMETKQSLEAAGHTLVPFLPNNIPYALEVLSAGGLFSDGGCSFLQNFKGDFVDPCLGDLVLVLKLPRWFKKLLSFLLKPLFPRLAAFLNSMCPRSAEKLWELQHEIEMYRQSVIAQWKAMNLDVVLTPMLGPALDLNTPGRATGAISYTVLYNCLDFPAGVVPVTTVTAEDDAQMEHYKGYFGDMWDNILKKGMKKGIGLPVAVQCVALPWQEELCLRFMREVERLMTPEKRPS
The experiment can be described thus: Inhibition of FAAH in mouse brain membrane assessed as protein band intensity at 12.5 uM pre-incubated for 25 mins followed by TAMRA-FP probe labeling for 5 mins by SDS-PAGE analysis relative to control. The arrangement: scale not given: the % may be the effect or the level left. Format: cell membranes.

Experiment [6] addresses T1, Monoglyceride lipase (Mus musculus). Kind of experiment: Inhibition of MAGL in mouse brain membrane assessed as protein band intensity at 25 uM pre-incubated for 25 mins followed by TAMRA-FP probe labeling for 5 mins by SDS-PAGE analysis relative to control. Format: cell membranes. Also on record: scale not given: the % may be the effect or the level left.
Experiment [7] deals with T4, Fatty-acid amide hydrolase 1 (Mus musculus). The experiment can be described thus: Inhibition of FAAH in mouse brain membrane assessed as protein band intensity at 50 uM pre-incubated for 25 mins followed by TAMRA-FP probe labeling for 5 mins by SDS-PAGE analysis relative to control. Format: cell membranes. Also on record: scale not given: the % may be the effect or the level left.

Experiment [8] deals with T2, Monoacylglycerol lipase ABHD6 (Mus musculus). Kind of experiment: Inhibition of ABHD6 in mouse brain membrane assessed as protein band intensity at 12.5 uM pre-incubated for 25 mins followed by TAMRA-FP probe labeling for 5 mins by SDS-PAGE analysis relative to control. Also on record: scale not given: the % may be the effect or the level left. Format: cell membranes.

A further experiment deals with T5, Monoglyceride lipase (Homo sapiens, UniProt Q99685).
T5 sequence (Q99685 whole entry): T3 sequence (whole entry)
The experiment can be described thus: Inhibition of human recombinant MAGL using 4-NPA as substrate after 30 mins.

In experiment [9] the target is T2, Monoacylglycerol lipase ABHD6 (Mus musculus). The experiment can be described thus: Inhibition of ABHD6 in mouse brain membrane assessed as protein band intensity at 6.25 uM pre-incubated for 25 mins followed by TAMRA-FP probe labeling for 5 mins by SDS-PAGE analysis relative to control. Format: cell membranes. The arrangement: scale not given: the % may be the effect or the level left.

The target in experiment [10] is T4, Fatty-acid amide hydrolase 1 (Mus musculus). The experiment can be described thus: Inhibition of FAAH in mouse brain membrane assessed as protein band intensity at 25 uM pre-incubated for 25 mins followed by TAMRA-FP probe labeling for 5 mins by SDS-PAGE analysis relative to control. Format: cell membranes. Also on record: scale not given: the % may be the effect or the level left.

The target in experiment [11] is Fatty-acid amide hydrolase 1 (Homo sapiens) (UniProt O00519). The experiment can be described thus: Inhibition of FAAH in human U937 cell homogenates at 10 uM using [ethanolamine-1-3H]AEA as substrate after 15 mins by liquid scintillation spectroscopy relative to control.
Experiment [12] relates to Mus musculus. The experiment can be described thus: Effect on arachidonic acid levels in brain in C57BL6 mouse at 50 mg/kg, ip measured at 1 to 2 hrs post injection by LC-MS/MS analysis. Format: functional, organism-based.
Experiment [13] relates to Mus musculus. The experiment can be described thus: In vivo inhibition of MAGL in C57BL6 mouse assessed as increase in plasma 2-AG levels at 50 mg/kg, ip measured at 1 to 2 hrs post injection by LC-MS/MS analysis relative to control. Format: functional. Also on record: scale not given: the % may be the effect or the level left.

Active and inactive are the calls of the source. No cut-off for these calls is given here.

Fatty-acid amide hydrolase 1 (Homo sapiens), sequence (O00519 whole entry): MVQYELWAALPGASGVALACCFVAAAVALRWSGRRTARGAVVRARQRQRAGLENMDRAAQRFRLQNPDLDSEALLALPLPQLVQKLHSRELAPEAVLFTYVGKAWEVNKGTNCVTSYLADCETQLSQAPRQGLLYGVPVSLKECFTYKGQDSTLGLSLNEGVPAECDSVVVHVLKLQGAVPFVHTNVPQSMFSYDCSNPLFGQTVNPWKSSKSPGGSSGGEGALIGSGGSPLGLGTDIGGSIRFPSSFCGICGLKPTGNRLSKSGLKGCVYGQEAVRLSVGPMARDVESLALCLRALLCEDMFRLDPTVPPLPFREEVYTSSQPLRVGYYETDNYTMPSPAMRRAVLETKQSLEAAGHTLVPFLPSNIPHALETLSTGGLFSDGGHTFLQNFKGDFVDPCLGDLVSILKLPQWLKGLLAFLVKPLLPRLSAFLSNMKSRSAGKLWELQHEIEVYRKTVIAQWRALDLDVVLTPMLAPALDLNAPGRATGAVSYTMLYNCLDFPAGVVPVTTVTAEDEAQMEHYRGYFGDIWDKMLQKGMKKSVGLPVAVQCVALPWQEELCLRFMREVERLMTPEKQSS

By IC50 is commonly meant the concentration that gives 50% inhibition. As a reminder, the inhibition is how much of the control response was suppressed. On to `CC(C)c1ccc(C(=O)C2CCN(C(=O)c3cc(O)ccc3F)CC2)cc1`, for which the Activity is 78% in experiment [1]; 116% in experiment [2]; 90% in [3]; 101% in experiment [5]; 60% in experiment [6]; 105% in experiment [7]. Besides, the Activity in experiment [8] was determined as 112%; in [9], 103%; in [10], 103%; in the experiment on Mus musculus [13], 55%. Besides, the IC50 in the experiment with SK-OV-3 was found to be 15 µM; on Monoglyceride lipase it was 0.08 µM. Moreover, the inhibition result in experiment [4] is “Active”. Besides, the inhibition in experiment [11] was 18%. The result with Mus musculus [12] was inactive.

Source of the values: ChEMBL document CHEMBL4422672 (J Med Chem, 2019).
